TDP2 inh: blocks human TDP2 phosphodiesterase activity. O95551. recombinant TDP2, T5PNP hydrolysis, p-nitrophenol absorbance 415 nm. inhibition, % at 12.8 µM. 0.34% of 370,000 active;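 active = inhibition above the mean of all tested compounds plus 3 SD, set per campaign, cut at about 25% in these data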;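 note: 0% = DMSO with enzyme and 100% = buffer with substrate but no TDP2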
Target sequence (O95551 whole entry, looked up): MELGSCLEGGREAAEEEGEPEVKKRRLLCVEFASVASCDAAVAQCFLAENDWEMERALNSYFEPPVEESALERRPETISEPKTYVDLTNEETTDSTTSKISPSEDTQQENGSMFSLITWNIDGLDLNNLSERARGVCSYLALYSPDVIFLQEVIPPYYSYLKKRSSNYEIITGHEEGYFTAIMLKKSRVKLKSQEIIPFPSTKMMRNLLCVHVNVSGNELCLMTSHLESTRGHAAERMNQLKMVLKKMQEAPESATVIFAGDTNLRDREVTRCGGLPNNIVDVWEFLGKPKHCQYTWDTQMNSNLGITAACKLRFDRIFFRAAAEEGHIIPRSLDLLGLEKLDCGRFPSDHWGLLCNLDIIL
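System – recombinant human TDP2 · Quantity – TDP2 enzyme at 120 nM final · Doses – single concentration, 12.8 µM nominal, with 1% DMSO · Incubation – 2 h at 37 °C · Measured by – epi absorbance of p-nitrophenol freed from T5PNP by hydrolysis · Read-out – % inhibition relative to enzyme-containing and enzyme-free wells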
LEDGF integ inh: blocks HIV-1 LEDGF/p75-dependent DNA integration. TR-FRET IN-LEDGF/p75 DNA integration, Eu/Cy5. inhibition, % at 3.7 µM. 0.64% of 370,000 active;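 active = inhibition above the screen-wide mean plus 3 SD, cut at about 13% in these data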;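 note: signal is the Cy5 over europium emission ratio at 671 and 618 nm; 0% = plate median of compound wells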
UHRF1 MBD2 ctr: UHRF1 methyl-DNA binding inhibition; inhibition, % at 4.4 µM; Q96T88; 0.75% of 370,000 active; UHRF1 binding to methylated oligo, TR-FRET; in the data active = inhibition above about 21%;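 note: UHRF1 SRA domain binding a hemimethylated CpG hairpin DNA probe; 0% = median of test compound wells and 100% = reference inhibitor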
MBD2 DNA inh: inhibitors of human MBD2 binding to methylated oligonucleotide; Q9UBB5; TR-FRET; inhibition, % at 4.4 µM; 0.31% of 370,000 active; in the data active = inhibition above about 13%
Rin1 Abl inh: blocks binding of human Rin1 to Abl; P00519+Q13671; inhibition, % at 7.35 µM; 0.4% of 360,000 active; AID 588664; TR-FRET Rin1/Abl binding, biochemical; in the data active = inhibition above about 5%, passing the limit was not always enough
IN multimer up: counter-screen for LEDGF/p75 integration inhibitors: HIV-1 integrase multimerization activators; TR-FRET HIV-1 integrase multimerization, biochemical; AID 1053131; activation, % at 7.7 µM; shares compounds with LEDGF integ inh; 17% of 2,000 active; in the data active = activation above about 8.9%
TRFRET interf: TR-FRET optical interference, LEDGF/p75 integration counter-screen; shares compounds with LEDGF integ inh; TR-FRET optical interference counterscreen, HIV-1 IN multimerization; inhibition, % at 7.7 µM; 2,000 tested, under 10 active; AID 1053135;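 active = inhibition above the mean over all tested compounds plus 3 SD, which no compound reached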;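 note: 0% = integrase with antibodies and DMSO and 100% = antibodies without integrase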
LEDGF integ conf: LEDGF/p75-dependent HIV-1 integration inhibition, confirmation | AID 1053136 | inhibition, % at 3.7 µM | TR-FRET LEDGF/p75-dependent HIV-1 integration, biochemical | 36% of 2,000 active | shares compounds with LEDGF integ inh; in the data active = inhibition above about 14%
Numbers without * were called inactive; · = no result given. In the library only some 1.9% were active in any assay of this set; here they are far more common.

SMILES	TDP2 inh	LEDGF integ inh	UHRF1 MBD2 ctr	MBD2 DNA inh	Rin1 Abl inh	IN multimer up	TRFRET interf	LEDGF integ conf
C#CCN1CC(N(C)CCOC(=O)CCCc2ccccc2)CS1(=O)=O (configuration not stated)	5	-3	0	1	·	·	·	·
CN(C)CCCn1c2c(c(SCC(=O)Nc3ccc4c(c3)OCCO4)nc1=O)CCC2	8	-2	-1	-1	1	·	·	·
COc1ccc(NCc2cc3cc(OC)ccc3[nH]c2=O)cc1	1	16*	-8	-2	1	2	-7	0
CCOC(=O)C(CC(=O)Nc1nc(C(C)=O)c(C)s1)C(C)c1ccccc1 (configuration not stated)	0	18*	1	3	-7	1	-4	-5
Cc1cc(NS(=O)(=O)c2ccc(NC(=O)CSc3nnc(-c4ccc(Cl)cc4)n3Cc3ccco3)cc2)nc(C)n1	4	5	-4	-8	·	·	·	·
Cc1cc(NS(=O)(=O)c2ccc(NC(=O)CSc3nnc(-c4ccncc4)n3Cc3ccco3)cc2)nc(C)n1	-2	36*	7	6	·	1	-5	-9
Cc1nc2sc(C(c3ccco3)N3CCC(C)CC3)c(O)n2n1 (configuration not stated)	-9	13*	-2	2	-4	-3	14	-3
CC(=O)N(c1ccc(C)cc1)c1nc(C)cc(C)c1C#N	9	-2	2	4	3	·	·	·
CCOC(=O)[C@]12CCC=C1N(Cc1cccc3ccccc13)C(=O)[C@H](CC(=O)N1CCN(C(=O)C3CC3)CC1)C2	4	-1	-1	2	·	·	·	·
C#CCNC(=O)C[C@@H]1C(=O)N(CCc2ccc(Cl)cc2)C2=CCCCC[C@]21C(=O)OC	6	2	1	2	·	·	·	·
CCCCC(=O)N(Cc1ccccc1)c1ccccc1C(=O)Nc1cc(OC)ccc1OC	-4	3	0	6	·	·	·	·
Cc1nn(CCc2n[nH]c(=S)n2-c2ccc(F)c(Cl)c2)c(C)c1[N+](=O)[O-]	5	0	-3	2	-4	·	·	·
COc1ccc(/C=C2/CN(Cc3ccc(OC)cc3OC)C3=NC(c4ccc5ccccc5c4)CC(=O)N32)cc1 (configuration not stated)	2	2	1	3	·	·	·	·
CC1SC(=S)N(c2ccc(N(C)C)cc2)C1=O (configuration not stated)	24	20*	0	-9	3	1	-3	0
Oc1ccc(N=Nc2cccc(C(F)(F)F)c2)cc1C=Nc1ccc(N2CCOCC2)cc1	22	14*	-4	-3	-1	-1	3	14*
CCOC(=O)c1oc2c(O)c(O)ccc2c(=O)c1-c1nncn1-c1ccccc1	-5	45*	9	8	1	6	-20	40*
S=c1nc(-c2ccccc2)[nH]c2ccc(Br)cc12	5	1	-2	6	-5	·	·	·
Cc1ccc(N2C(=O)N(CC(=O)Nc3cccc(C)c3C)C(=O)C2C)cc1 (configuration not stated)	1	15*	-1	-3	3	0	-1	-6
Cc1cc(C)nc(SCC(=O)c2ccc(O)c(O)c2)n1	2	11	3	1	3	·	·	·
O=C(COC(=O)c1cc(S(=O)(=O)N2CCOCC2)ccc1Cl)NC1CCCCC1	10	19*	4	-6	1	0	-2	-1
O=C1C(=Cc2ccco2)CCCC1=Cc1ccco1	-2	61*	52*	15*	6	1	-2	58*
Cc1ccc(NC(=O)C2CCN(S(=O)(=O)c3ccc(F)cc3)CC2)cc1	0	0	0	4	1	·	·	·
CC(C)c1ccc(NC2=NCC(=O)N2Cc2cccs2)cc1	-3	-5	-2	-2	1	·	·	·
